Compounds with a hit are over-represented: about 1.7% of the library has one in this group of screens.
Rev-erbA mod: modulators of Rev-erb alpha DNA binding, primary screen, biochemical, FITC-DNA, fluorescence polarization, uHTS | Rev-erbα–FITC-DNA binding, 90 min | activity, % at 10 µM | Nuclear receptor subfamily 1 group D member 1 (Homo sapiens), P20393 | 370,000 tested, 0.79% active;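 active = activity above about 14%, limit read from the data; passing the limit was not always enough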
HNF4A DNA FP: change in binding of human HNF4A to DNA, primary screen, biochemical, fluorescence polarization, FITC-DNA; Hepatocyte nuclear factor 4-alpha (Homo sapiens), P41235; 1 h; activity change, % at 10 µM; 360,000 tested, 0.3% active; AID 1224865, 2016; in the data active = activity change above about 30%, passing the limit was not always enough
TPT1 inhibitor: Candida albicans TPT1 enzyme inhibitors, primary screen, biochemical, fluorescence polarization | tRNA 2'-phosphotransferase TPT1 (Candida albicans SC5314) | recombinant caTPT1, FP RNA substrate dephosphorylation | inhibition, % at 5 µM | 300,000 tested, 0.81% active;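 active = inhibition above the mean of all tested compounds plus 3 SD, set per screening campaign, cut at about 24% in these data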
CSN inh: inhibitors of CSN-mediated cullin deneddylation, primary screen, biochemical, fluorescence polarization, uHTS | Purified CSN, SCF-Nedd8-OG deneddylation | inhibition, % at 12.5 µM | 360,000 tested, 0.38% active;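 active = pattern-corrected inhibition above about 35%, with an unprinted fluorescence ratio check between 0.5 and 1.5, limit read from the data, passing the limit was not always enough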
Target sequence (Q92905 whole entry, looked up, one chain of several): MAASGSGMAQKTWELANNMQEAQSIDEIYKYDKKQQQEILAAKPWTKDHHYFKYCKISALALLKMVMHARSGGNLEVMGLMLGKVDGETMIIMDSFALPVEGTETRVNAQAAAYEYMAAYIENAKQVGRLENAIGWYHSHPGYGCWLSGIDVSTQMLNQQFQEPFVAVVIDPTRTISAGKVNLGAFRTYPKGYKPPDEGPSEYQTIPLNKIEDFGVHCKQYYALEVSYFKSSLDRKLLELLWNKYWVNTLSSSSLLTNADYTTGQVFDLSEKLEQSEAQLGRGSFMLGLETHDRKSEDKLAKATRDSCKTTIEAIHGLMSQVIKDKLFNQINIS
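Assay system: purified human Csn5 enzyme expressed in HEK293T cells; Input: 0.24 nM Csn5 enzyme, final concentration; Reagent: 10 nM SCFSkp2-Nedd8OG; Compound dosing: 12.5 µM single point; Times: reaction 90 min, room temperature; Technique: fluorescence polarization readout.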
TPT1 inh confirm: Candida albicans TPT1 inhibitors, confirmation, biochemical, fluorescence polarization, triplicate; shares compounds with TPT1 inhibitor; recombinant caTPT1, RNase T1 coupled; inhibition, % at 5 µM; 2,400 tested, 74% active;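 active = inhibition above the primary screen limit, the mean inhibition of all tested compounds plus 3 SD, cut at about 25% in these data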
RNase T1 inh: RNase T1 inhibitors, counter-screen for TPT1 inhibitor project, biochemical, fluorescence polarization; inhibition, % at 5 µM; RNase T1 cleavage, 1536-well; shares compounds with TPT1 inhibitor; 2,400 tested, 83% active;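 active = inhibition above the solvent-only control well mean plus 3 SD, limit set per screening run, cut at about 23% in these data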;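 note: inhibitors block cleavage so intact labeled substrate keeps polarization high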
Target sequence (P00651 whole entry, looked up): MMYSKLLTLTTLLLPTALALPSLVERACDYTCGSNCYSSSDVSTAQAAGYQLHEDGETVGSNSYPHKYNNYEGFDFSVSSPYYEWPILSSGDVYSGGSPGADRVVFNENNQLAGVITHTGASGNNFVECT
CSN5 deneddyl: Csn5 deneddylation inhibitors, confirmation, biochemical, fluorescence polarization, single concentration, SCF-Nedd8OG substrate; shares compounds with CSN inh; Csn5 deneddylation of SCF-Nedd8OG, 90 min; inhibition, % at 16.6 µM; 540 tested, 62% active; in the data active = inhibition above about 50%
MMP-2 counter: MMP-2 protease inhibition counter-screen, confirmation, counter-screen for CSN deneddylation inhibitor project, biochemical, fluorescence, single concentration; 540 tested, 33% active; recombinant MMP-2, FRET substrate fluorescence, 60 min; shares compounds with CSN inh; inhibition, % at 16.6 µM;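 active = corrected plate-normalized z-score of 5 or more, or -5 or less, or inhibition of 15% or more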
Thrombin counter: counter-screen for CSN deneddylation inhibitors: bovine thrombin inhibition; shares compounds with CSN inh; bovine thrombin cleavage of Ub4-pepOG, fluorescence polarization; inhibition, % at 16.6 µM; 540 tested, 49% active; AID 720656;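 active = inhibition at or above a set limit, with a fluorescence interference ratio between 0.5 and a set maximum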
NR1D1 mod conf: modulators of Rev-erb alpha DNA binding, confirmation, biochemical, FITC-DNA, fluorescence polarization, single point | AID 1259319, 2017 | shares compounds with Rev-erbA mod | activation, % at 25 µM | 3,000 tested, 61% active | 90 min;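 active = activation at or above a set limit, or at least 3 SD above the negative control mean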
RORg counter: modulation of RORgamma DNA binding, dose response, counter-screen for Rev-erb alpha modulator project, biochemical, fluorescence polarization, FITC-DNA. shares compounds with Rev-erbA mod. purified RORgamma protein-FITC-DNA binding. IC50, µM. 910 tested, 8% active. AID 1259320, 2017;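 active = Compounds whose fitted half-maximal concentration for disrupting protein-DNA binding is below 10 micromolar; the record names Rev-erb in its text, so the target is in doubt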
Of the large screens only hits and unclear results are named; the others gave an inactive call (follow-up assays come after a bar, where shown).

Cc1ccc(S(=O)(=O)N(C)C)cc1NC(=O)CN1C(=O)NC2(CCCCCC2)C1=O	none
Cc1ccc(C=C(C#N)C(=O)c2ccccc2)cc1	none (no result: TPT1 inhibitor)
Cc1ccc(F)cc1C(=O)N1CCCC1(C)C(=O)NCC(C)C (centres undefined)	none (no result: TPT1 inhibitor)
CO/N=C(/C(=O)N[C@H]1C(=O)N2C(C(=O)OC(C)OC(C)=O)=C(COC(N)=O)CSC12)c1ccco1 (some centres undefined)	none (no result: HNF4A DNA FP, TPT1 inhibitor, CSN inh)
C=CCN1C(=O)c2cccc3c(N4CCCCC4)ccc(c23)C1=O	Rev-erbA mod 19, TPT1 inhibitor 64 | TPT1 inh confirm 41 | RNase T1 inh 57 | NR1D1 mod conf 24
Oc1ccccc1N=Nc1nc(-c2ccccc2)c(-c2ccccc2)[nH]1	Rev-erbA mod 25, TPT1 inhibitor 46 | TPT1 inh confirm 58 | RNase T1 inh 69 | NR1D1 mod conf 33 | RORg counter inactive
C#CCNC(=O)C[C@H]1C[C@@]2(C(=O)OC)C(=C[C@H](C(C)(C)C)O[C@@H]2C)N(Cc2ccccc2)C1=O	none (no result: HNF4A DNA FP, TPT1 inhibitor, CSN inh)
CCN(CC)c1ccc2c(c1)OC(N)=C(C#N)C2c1cccnc1 (centres undefined)	Rev-erbA mod 53, TPT1 inhibitor 71 | TPT1 inh confirm 57 | RNase T1 inh 64 | NR1D1 mod conf 48
CCOC(=O)/C(C#N)=C\C=C1C=CN(C)C=C1	Rev-erbA mod 31, TPT1 inhibitor 158 | TPT1 inh confirm 173 | RNase T1 inh 167 | NR1D1 mod conf 28
C=CCN1C(=O)/C(=C\C=C2\N(C)c3ccccc3C2(C)C)SC1=S	Rev-erbA mod 25, TPT1 inhibitor 116, CSN inh 72 | TPT1 inh confirm 120 | RNase T1 inh 115 | CSN5 deneddyl 117 | MMP-2 counter -35 | Thrombin counter inactive | NR1D1 mod conf 39 | RORg counter inactive
Oc1ccccc1-c1cc(C(F)(F)C(F)F)nc(-c2ccccc2)n1	none
CCN(CC)c1ccc(/C=C(\C#N)C(N)=S)cc1	Rev-erbA mod 76, TPT1 inhibitor 104 | TPT1 inh confirm inactive | RNase T1 inh inactive | NR1D1 mod conf 64 | RORg counter inactive
O=C(/C=C(\Nc1cc(Cl)c(F)c(Cl)c1)c1ccccc1)c1ccccc1	none (no result: HNF4A DNA FP, TPT1 inhibitor, CSN inh)
O=C1/C(=C/c2ccc(N3CCCC3)cc2)NC(=S)N1C1CC1	Rev-erbA mod 27, TPT1 inhibitor 162 | TPT1 inh confirm 169 | RNase T1 inh 153 | NR1D1 mod conf 27
O=S(=O)(c1ccccc1F)n1c(CN2CCOCC2)nc2ccccc21	none (no result: HNF4A DNA FP, TPT1 inhibitor, CSN inh)
Cn1c(NC(=O)c2ccccc2)nc(Cc2ccccc2)c1Cc1ccccc1	none (no result: HNF4A DNA FP, TPT1 inhibitor, CSN inh)
CCN(CC)c1ccc(/C=C(\C#N)C(=O)c2ccc(Br)cc2)cc1	Rev-erbA mod 59, TPT1 inhibitor 137 | TPT1 inh confirm 104 | RNase T1 inh 103 | NR1D1 mod conf 70 | RORg counter inactive
CCCN1C(=O)/C(=C/C=C2\N(CC)c3ccccc3C2(C)C)SC1=S	Rev-erbA mod 47, TPT1 inhibitor 178 | TPT1 inh confirm 138 | RNase T1 inh 125 | NR1D1 mod conf 43
O=C1c2cccc3c(N4CCCCC4)ccc(c23)C(=O)N1c1cccc(O)c1	Rev-erbA mod 61, TPT1 inhibitor 75 | TPT1 inh confirm 52 | RNase T1 inh 61 | NR1D1 mod conf 62 | RORg counter inactive
O=C(NCc1ccccc1)[C@@H]1CCCN1C(=O)[C@H]1CCCN1C(=O)c1ccc(F)c(F)c1	none (no result: HNF4A DNA FP, TPT1 inhibitor, CSN inh)
CN(C)c1ccc(/C=C(/C#N)C(=O)NCc2ccccc2)o1	Rev-erbA mod 33, TPT1 inhibitor 177 | TPT1 inh confirm 192 | RNase T1 inh 176 | NR1D1 mod conf inactive
COc1cc(/C=C(\C#N)c2nc3ccccc3o2)ccc1O	Rev-erbA mod 43, TPT1 inhibitor 164 | TPT1 inh confirm 170 | RNase T1 inh 156 | NR1D1 mod conf 60 | RORg counter inactive
COc1ccc(Cl)cc1C(=O)Nc1cccc(-c2ccc3nncn3n2)c1	Rev-erbA mod 128, HNF4A DNA FP 55, TPT1 inhibitor 38, CSN inh 137 | TPT1 inh confirm 55 | RNase T1 inh 28 | CSN5 deneddyl inactive | MMP-2 counter 18 | Thrombin counter 22 | NR1D1 mod conf 183 | RORg counter inactive
CCn1c(SCC(=O)c2c[nH]c3ccccc23)nnc1-c1cccs1	Rev-erbA mod 102, TPT1 inhibitor 25 | TPT1 inh confirm 25 | RNase T1 inh 35 | NR1D1 mod conf 112 | RORg counter inactive
Cc1c(N2C(=O)/C(=C\c3ccc(N(C)C)cc3)N(C)C2=S)c(=O)n(-c2ccccc2)n1C	Rev-erbA mod 25, HNF4A DNA FP 44, TPT1 inhibitor 150, CSN inh 75 | TPT1 inh confirm 132 | RNase T1 inh 133 | CSN5 deneddyl 85 | MMP-2 counter inactive | Thrombin counter 68 | NR1D1 mod conf 20
CC1(C)CC(=O)C2=C(C1)OC(=O)CC2c1cccs1 (centres undefined)	none
C[C@H](CO)N1C[C@H](C)[C@@H](CN(C)C(=O)c2ccncc2)OCc2cn(nn2)CCCC1=O	none (no result: HNF4A DNA FP, TPT1 inhibitor, CSN inh)
Cc1ccc(CNC(=O)/C(C#N)=C/c2ccc(C)s2)cc1	none
CCN(CC)c1ccc2cc(S(=O)(=O)c3ccc(Cl)cc3)c(=O)oc2c1	Rev-erbA mod 17, TPT1 inhibitor 86 | TPT1 inh confirm 98 | RNase T1 inh 104 | NR1D1 mod conf 19
CCN(CC)c1ccc2cc(C(=O)NCc3ccc(F)cc3)c(=N)oc2c1	Rev-erbA mod 40, TPT1 inhibitor 78 | TPT1 inh confirm 109 | RNase T1 inh 109 | NR1D1 mod conf 32 | RORg counter inactive
CC1CCN(S(=O)(=O)N2CCC(C(=O)NC(C)c3ccccc3)CC2)CC1 (centres undefined)	none (no result: TPT1 inhibitor)
